Compound activity: PubChem BioAssay, several laboratories
Most compounds without a hit are left out; they make up all but 3.1% or so of the library.
rCAG RNA binder: binders of r(CAG) RNA repeats, primary screen, biochemical, fluorescence | r(CAG) RNA repeat, TO-PRO-1 dye displacement fluorescence | inhibition, % at 3 µM | 370,000 compounds, 1.3% hits | AID 651821, 2012;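 active means inhibition above the plate cutoff, the mean of all test compounds on that plate plus 3 SD, cut at about 35% in these data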;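 further: 0% = DMSO alone and 100% = 100 µM mitoxantrone as full dye displacement; higher means more dye released from RNA so lower well fluorescence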
LEDGF integ inh: blockers of LEDGF/p75-dependent integrase strand transfer – biochemical, TR-FRET, high throughput, primary screen; HIV-1 integrase (with human LEDGF/p75); TR-FRET IN-LEDGF/p75 DNA integration, Eu/Cy5; inhibition, % at 3.7 µM; 370,000 compounds, 0.64% hits; AID 743269, 2014;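 active means inhibition above the screen-wide mean plus 3 SD, cut at about 13% in these data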;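 further: signal is the Cy5 over europium emission ratio at 671 and 618 nm; 0% = plate median of compound wells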
CSN inh: inhibitors of CSN-mediated cullin deneddylation, primary screen, biochemical, fluorescence polarization, uHTS; COP9 signalosome complex subunit 5 (Homo sapiens), Q92905; Purified CSN, SCF-Nedd8-OG deneddylation; inhibition, % at 12.5 µM; 360,000 compounds, 0.38% hits; AID 651999, 2013;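 active means pattern-corrected inhibition above about 35%, with an unprinted fluorescence ratio check between 0.5 and 1.5, limit read from the data, passing the limit was not always enough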;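 further: 0% = enzyme with substrate and 100% = substrate without enzyme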
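test system = HEK293T-derived human Csn5 enzyme | amount = 0.24 nM Csn5 enzyme, final concentration | medium = Tris/NaCl/DTT buffer, pH 7.5 | schedule = 90 min reaction at room temperature | signal = FP | evaluation = inhibition of Csn5 cleavage, % | compound dosing = single dose of 12.5 µM compound with 0.25% DMSO | probe or stimulus = 10 nM SCFSkp2-Nedd8OG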
UHRF1 MBD2 ctr: UHRF1 methylated DNA binding inhibitors, primary screen, counter-screen for MBD2 inhibitor project, biochemical, TR-FRET, human UHRF1, single concentration; E3 ubiquitin-protein ligase UHRF1 (Homo sapiens), Q96T88; UHRF1 binding to methylated oligo; inhibition, % at 4.4 µM; 370,000 compounds, 0.75% hits; in the data active means inhibition above about 21%;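 further: UHRF1 SRA domain binding a hemimethylated CpG hairpin DNA probe; 0% = median of test compound wells and 100% = reference inhibitor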
Target sequence (Q96T88 whole entry, looked up, the tested form may be a part): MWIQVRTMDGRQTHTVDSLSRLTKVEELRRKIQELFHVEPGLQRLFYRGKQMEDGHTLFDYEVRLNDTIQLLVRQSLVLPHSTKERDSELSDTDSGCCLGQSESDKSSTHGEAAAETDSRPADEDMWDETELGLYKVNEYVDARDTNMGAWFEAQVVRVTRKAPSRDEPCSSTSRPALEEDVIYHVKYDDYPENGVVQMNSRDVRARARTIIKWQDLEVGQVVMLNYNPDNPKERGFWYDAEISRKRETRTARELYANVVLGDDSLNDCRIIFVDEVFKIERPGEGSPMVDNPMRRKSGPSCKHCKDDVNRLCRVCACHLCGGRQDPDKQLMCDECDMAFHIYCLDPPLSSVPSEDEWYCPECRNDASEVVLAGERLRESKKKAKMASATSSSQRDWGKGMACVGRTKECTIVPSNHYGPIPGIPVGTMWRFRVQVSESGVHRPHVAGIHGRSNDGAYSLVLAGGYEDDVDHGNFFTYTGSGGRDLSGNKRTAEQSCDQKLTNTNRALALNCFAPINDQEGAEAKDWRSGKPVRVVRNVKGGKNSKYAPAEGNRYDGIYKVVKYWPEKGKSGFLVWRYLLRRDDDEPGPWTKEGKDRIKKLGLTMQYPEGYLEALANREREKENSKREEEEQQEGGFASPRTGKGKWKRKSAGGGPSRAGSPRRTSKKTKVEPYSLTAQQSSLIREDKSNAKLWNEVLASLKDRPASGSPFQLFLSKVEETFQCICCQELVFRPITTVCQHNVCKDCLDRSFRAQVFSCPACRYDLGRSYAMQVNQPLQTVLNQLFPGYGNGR
MBD2 inh: inhibitors of MBD2 binding to methylated DNA, primary screen, biochemical, TR-FRET, DNA-binding domain, human; Methyl-CpG-binding domain protein 2 (Homo sapiens), Q9UBB5; MBD2 binding to methylated oligonucleotide; inhibition, % at 4.4 µM; 370,000 compounds, 0.31% hits; in the data active means inhibition above about 13%
ATG4B inh: ATG4B protease inhibitors, primary screen, biochemical, fluorescence, uHTS | Cysteine protease ATG4B (Homo sapiens), Q9Y4P1 | ATG4B cleavage of LC3-PLA2, NBD-HPC fluorescence, 1 h | inhibition, % at 8.33 µM | 340,000 compounds, 0.51% hits; in the data active means inhibition above about 40%
rCAG bind conf: small molecules binding CAG repeat RNA – biochemical, fluorescence, confirmation. r(CAG) RNA repeat, TO-PRO-1 dye displacement fluorescence. inhibition, % at 3 µM. 4,300 compounds, 70% hits. shares compounds with rCAG RNA binder;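 active means inhibition above a per-plate cutoff, the mean inhibition of sample wells plus 3 SD, cut at about 35% in these data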;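 further: loss of TO-PRO-1 fluorescence as compound displaces dye from 1x1 AA loop RNA; 0% = DMSO only wells and 100% = 100 µM mitoxantrone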
dCAG dye counter: displacement of TO-PRO-1 from CAG DNA duplex, counter-screen for rCAG RNA repeat binder project, biochemical, fluorescence, TO-PRO-1 dye, d(CAG) DNA oligo; shares compounds with rCAG RNA binder; d(CAG) DNA oligo TO-PRO-1 dye displacement; inhibition, % at 3 µM; 4,300 compounds, 94% hits; AID 652068, 2013;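 active means inhibition above its plate's cutoff, the mean test-well inhibition plus 3 SD, cut at about 4.8% in these data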;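 further: 0% = DNA dye mix with DMSO and 100% = 100 µM mitoxantrone; hits displace the dye from DNA and so lower well fluorescence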
Starred values were filed as active, the others as inactive; x = no result given.

SMILES | rCAG RNA binder | LEDGF integ inh | CSN inh | UHRF1 MBD2 ctr | MBD2 inh | ATG4B inh | rCAG bind conf | dCAG dye counter
O=c1c2cc3cc(Cl)ccc3nc2ncn1N1CCCCC1 | 2 | 7 | x | -3 | -2 | x | x | x
N#Cc1c(N(CCO)CCO)nc(N)c2c(N)nc3c(c12)CC(=O)N3CC1CCCO1 (stereo unspecified) | 35* | -1 | 12 | -9 | -5 | -1 | 10 | 5.7*
CCOC(=O)Cn1cc(CN2C(C(=O)OC)CN(Cc3ccc(F)cc3)CCS2(=O)=O)nn1 (stereo unspecified) | -1 | 5 | x | 14 | 4 | x | x | x
CC(C)(C)OC(=O)N1CCC(CNC(=O)c2cccs2)CC1 | -7 | 1 | -1 | 15 | -1 | -4 | x | x
O=C(NN1C(=O)/C(=C\c2ccc(O)c([N+](=O)[O-])c2)SC1=S)c1ccccc1Cl | 5 | 0 | 23 | 2 | -8 | 8 | x | x
NC(c1csc(NC(=O)Nc2cccc(Cl)c2)n1)C1CCCCC1 (stereo unspecified) | 47* | 7 | 0 | -2 | -4 | x | 31 | 5.9*
COc1cccc(NC(=O)Nc2nnc(Cc3ccccc3F)s2)c1 | 40* | 0 | 2 | -1 | -2 | 2 | 22 | 14*
O=C(O)c1cccc(NC(=S)NC(=O)c2cccc(OCc3ccccc3)c2)c1 | 61* | -4 | 1 | 0 | 5 | 3 | 64* | 26*
CS(=O)(=O)c1sc2nc(-c3cccs3)cc(-c3ccccc3)c2c1N | 65* | 20* | -2 | -3 | -1 | 24 | 70* | 36*
Cc1noc(NS(=O)(=O)c2ccc(NC(=O)CSc3nnc4c(n3)[nH]c3ccccc34)cc2)c1C | 65* | -3 | 2 | 3 | 0 | -3 | 67* | 32*
COC(=O)c1sccc1NC(=O)CSc1ccccc1NS(=O)(=O)c1ccc(Br)cc1 | 46* | 1 | -1 | 7 | 3 | -4 | 50* | 15*
CCN(CC)C(=O)C(=O)c1cccn1-c1cccc(Cl)c1C#N | -4 | -2 | 5 | 0 | 1 | -13 | x | x
O=C(O)c1cccc(S(=O)(=O)Nc2ccc3oc(=O)sc3c2)c1 | 42* | -1 | 4 | 3 | 0 | -4 | 7 | 2
Cc1cc(C)cc(Nc2nc3c([nH]2)c(=O)n(C)c(=O)n3C)c1 | 58* | 3 | -3 | -3 | 1 | -6 | 18 | 13*
COc1ccc(NC(=O)CSc2nc(O)cc(=O)n2-c2ccc(OC)cc2)cc1 | 40* | 4 | 3 | -1 | 3 | 5 | 13 | 4.5*
Cc1ccc(S(=O)(=O)N2C(c3ccc(Cl)c(Cl)c3)CC=C(C(=O)O)C2c2ccc(Cl)cc2)cc1 (stereo unspecified) | 82* | -1 | 8 | 1 | 5 | x | 83* | 52*
C[C@@H]1CCN(C2CC2)S(=O)(=O)c2ccc(N3CC[C@@H](N(C)C)C3)cc2O1 | 5 | -2 | x | -2 | -6 | x | x | x
COc1ccc(NC(=O)NNC(=O)CCn2nc(C)c([N+](=O)[O-])c2C)cc1OC | 1 | 0 | x | 1 | 0 | x | x | x
C/C(=N\N=C(/N)SC1CC(=O)N(c2ccc(Br)cc2)C1=O)c1cccs1 (stereo unspecified) | 47* | 1 | -5 | 0 | 1 | 33 | 77* | 35*
COc1ccc(Cl)cc1NC(=O)CSc1nc(NS(=O)(=O)c2ccccc2)cc(=O)[nH]1 | 17 | 2 | 5 | 0 | 2 | 4 | x | x
